Measurements reported in ChEMBL document CHEMBL2203264, “Optimization of imidazo[4,5-b]pyridine-based kinase inhibitors: identification of a dual FLT3/Aurora kinase inhibitor as an orally bioavailable preclinical development candidate for the treatment of acute myeloid leukemia” (J Med Chem, 2012).
Active and inactive are the calls of the source. The calls are words filed in the database; no cut-off is given here.

Columns and labels:
[1] = target: T1, Cytochrome P450 2A6 (Homo sapiens, UniProt P11509); experiment: Inhibition of human liver microsome CYP2A6 by LC-MS-MS analysis; assay type: ADME
T1 sequence (P11509 whole entry): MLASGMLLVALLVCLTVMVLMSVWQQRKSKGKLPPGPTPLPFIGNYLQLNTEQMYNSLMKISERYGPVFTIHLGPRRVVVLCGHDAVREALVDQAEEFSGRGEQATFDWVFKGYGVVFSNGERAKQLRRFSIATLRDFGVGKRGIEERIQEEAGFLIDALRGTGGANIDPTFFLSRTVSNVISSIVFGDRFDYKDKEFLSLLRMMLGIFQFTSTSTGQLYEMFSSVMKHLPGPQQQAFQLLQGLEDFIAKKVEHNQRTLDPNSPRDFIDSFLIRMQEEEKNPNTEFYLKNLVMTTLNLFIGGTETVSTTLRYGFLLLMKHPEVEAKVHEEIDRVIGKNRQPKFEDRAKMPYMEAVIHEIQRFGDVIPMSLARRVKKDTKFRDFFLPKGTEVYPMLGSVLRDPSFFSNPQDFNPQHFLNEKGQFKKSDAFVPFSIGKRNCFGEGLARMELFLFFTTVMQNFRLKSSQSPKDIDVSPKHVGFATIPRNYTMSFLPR
How it was run: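 Pooled human liver microsomes (50 donors) at 0.5 mg/mL protein, incubated for 10 min with isoform-selective probe substrates. Metabolite formation was detected by LC–MS/MS with positive ESI.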

[2] = system: MV4-11; experiment: Antitumor activity against human MV4-11 cells xenografted in CrTacNCr-Fox1(nu) athymic mouse assessed as tumor growth inhibition at 50 mg/kg, po bid administered 10 days post implantation daily for 7 days measured after 11 days; assay type: functional; set-up: scale not given: the % may be the effect or the level left
How it was run: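 Female adult CrTacNcr-Fox1(nu) athymic mice, s.c. 10^7 FLT3-ITD-positive MV4-11 cells; treatment began at 10 days (mean tumor volume at least 100 mm^3). Oral 50 or 100 mg/kg in 10% DMSO, 20% PEG 400, 5% Tween 80, 65% water, or vehicle alone; n = 5 per group. Dosed twice daily for 7 days, then once daily for 4 days; study ended day 60.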

[3] = AUC (infinity) in Sprague-Dawley rat at 5 mg/kg, iv; assay type: ADME, organism-based; set-up: time infinity, dose 5 mg/kg, route intravenous; settings: plasma
How it was run: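 Female Sprague–Dawley rats dosed iv at 5 mg/kg in 10% DMSO, 5% Tween 20, 85% saline, 0.3% 1 M HCl. Serial tail-vein bleeds at 15, 30 min and 2, 4, 6, 24 h. Plasma was methanol-precipitated with olomoucine internal standard, then analysed by LC–MS (positive ESI MRM).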

[4] = target: Tyrosine-protein kinase JAK2 (Homo sapiens) (UniProt O60674); experiment: Inhibition of JAK2 at 1 uM
How it was run: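 KINOMEScan competition-binding panel of 442 kinases (386 nonmutant) tested at 1 μM. Binding is read as percent of control ligand competition; <10% of control counts as a hit for the S(10) score.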

[5] = Metabolic stability in mouse liver microsomes assessed as parent compound metabolism after 30 mins by LC-MS analysis; assay type: ADME, Microsome; settings: read-out: Drug metabolism
How it was run: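 Male CD1 mouse liver microsomes (1 mg/mL protein) incubated with 10 μM compound plus NADPH 1 mM, UDPGA 2.5 mM and MgCl2 3 mM in 10 mM PBS at 37 °C for 0 and 30 min. NADPH/UDPGA-free controls included. LC–MS quantitation of remaining compound; reported as percent parent metabolized after 30 min.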

[6] = Clearance in Balb/C mouse at 5 mg/kg, iv; assay type: ADME, organism-based; set-up: dose 5 mg/kg, route intravenous; settings: in vivo
How it was run: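 Female Balb/C mice given a single 5 mg kg^-1 iv dose in 10% DMSO, 5% Tween 20 in saline. Mice sacrificed at 5, 15, 30 min and 1, 2, 4, 6, 24 h. Plasma from cardiac blood, methanol protein precipitation with olomoucine internal standard, LC–MS (positive ESI MRM). Clearance given in L/h.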

[7] = system: Mus musculus; experiment: Inhibition of Stat5 phosphorylation at Y694 in tumor of human MV4-11 cells xenografted CrTacNCr-Fox1(nu) athymic mouse at 50 to 100 mg/kg, po bid for 4 days measured after 2 hrs post final dose; assay type: functional, organism-based
How it was run: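 MV4-11 xenograft-bearing athymic mice dosed orally at 50 or 100 mg/kg twice daily for 4 days, starting 17 days after implantation. Tumors harvested 2 h after the final dose. Western blotting for phospho-histone H3 (S10) and phospho-Stat5 (Y694), with total histone H3, total Stat5 and GAPDH as loading controls.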

[8] = Metabolic stability in human liver microsomes assessed as parent compound metabolism after 30 mins by LC-MS analysis; assay type: ADME, Microsome; settings: read-out: Drug metabolism
How it was run: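 Test compound at 10 μM with pooled mixed-gender human liver microsomes (1 mg/mL protein), NADPH 1 mM, UDPGA 2.5 mM and MgCl2 3 mM in 10 mM PBS at 37 °C for 0 and 30 min. Controls omit NADPH/UDPGA. Compound remaining measured by LC–MS; reported as percent of parent metabolized at 30 min.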

[9] = Oral bioavailability in Sprague-Dawley rat at 5 mg/kg; assay type: ADME, organism-based; settings: in vivo
How it was run: (§1)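 Female Sprague-Dawley rats, 5 mg/kg. Oral vehicle 10% DMSO, 5% Tween 80, 20% PEG400 in water; iv vehicle 10% DMSO, 5% Tween 20, 85% saline, 0.3% 1 M HCl. Serial tail-vein plasma at 15, 30 min and 2, 4, 6, 24 h. Methanol precipitation with olomoucine internal standard, then LC-MS (C18 BEH, positive ESI MRM).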

[10] = Half life in Balb/C mouse at 5 mg/kg, iv; assay type: ADME, organism-based; set-up: dose 5 mg/kg, route intravenous; settings: in vivo
How it was run: (§2)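 Female Balb/C mice given 5 mg/kg po or iv in 10% DMSO, 5% Tween 20 in saline. Killed at 5, 15, 30 min and 1, 2, 4, 6, 24 h; plasma from cardiac blood. Methanol protein precipitation with olomoucine internal standard, then LC-MS (reverse-phase C18, positive ESI MRM).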

[11] = target: Voltage-gated inwardly rectifying potassium channel KCNH2 (Homo sapiens, UniProt Q12809); experiment: Inhibition of human ERG by whole-cell voltage clamping
How it was run: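 hERG tail current measured by whole-cell voltage clamp (Cyprotex) to obtain an IC50. Single-point screens were a separate high-throughput cell-based electrophysiology assay at 10 μM, with 0.3% DMSO vehicle and 1 μM cisapride as controls.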

[12] = Half life in Sprague-Dawley rat at 5 mg/kg, iv; assay type: ADME, organism-based; set-up: dose 5 mg/kg, route intravenous; settings: in vivo; how it was run: as §1
[13] = Oral bioavailability in Balb/C mouse at 5 mg/kg; assay type: ADME, organism-based; settings: in vivo; how it was run: as §2

Sequence of Voltage-gated inwardly rectifying potassium channel KCNH2 (Q12809 whole entry): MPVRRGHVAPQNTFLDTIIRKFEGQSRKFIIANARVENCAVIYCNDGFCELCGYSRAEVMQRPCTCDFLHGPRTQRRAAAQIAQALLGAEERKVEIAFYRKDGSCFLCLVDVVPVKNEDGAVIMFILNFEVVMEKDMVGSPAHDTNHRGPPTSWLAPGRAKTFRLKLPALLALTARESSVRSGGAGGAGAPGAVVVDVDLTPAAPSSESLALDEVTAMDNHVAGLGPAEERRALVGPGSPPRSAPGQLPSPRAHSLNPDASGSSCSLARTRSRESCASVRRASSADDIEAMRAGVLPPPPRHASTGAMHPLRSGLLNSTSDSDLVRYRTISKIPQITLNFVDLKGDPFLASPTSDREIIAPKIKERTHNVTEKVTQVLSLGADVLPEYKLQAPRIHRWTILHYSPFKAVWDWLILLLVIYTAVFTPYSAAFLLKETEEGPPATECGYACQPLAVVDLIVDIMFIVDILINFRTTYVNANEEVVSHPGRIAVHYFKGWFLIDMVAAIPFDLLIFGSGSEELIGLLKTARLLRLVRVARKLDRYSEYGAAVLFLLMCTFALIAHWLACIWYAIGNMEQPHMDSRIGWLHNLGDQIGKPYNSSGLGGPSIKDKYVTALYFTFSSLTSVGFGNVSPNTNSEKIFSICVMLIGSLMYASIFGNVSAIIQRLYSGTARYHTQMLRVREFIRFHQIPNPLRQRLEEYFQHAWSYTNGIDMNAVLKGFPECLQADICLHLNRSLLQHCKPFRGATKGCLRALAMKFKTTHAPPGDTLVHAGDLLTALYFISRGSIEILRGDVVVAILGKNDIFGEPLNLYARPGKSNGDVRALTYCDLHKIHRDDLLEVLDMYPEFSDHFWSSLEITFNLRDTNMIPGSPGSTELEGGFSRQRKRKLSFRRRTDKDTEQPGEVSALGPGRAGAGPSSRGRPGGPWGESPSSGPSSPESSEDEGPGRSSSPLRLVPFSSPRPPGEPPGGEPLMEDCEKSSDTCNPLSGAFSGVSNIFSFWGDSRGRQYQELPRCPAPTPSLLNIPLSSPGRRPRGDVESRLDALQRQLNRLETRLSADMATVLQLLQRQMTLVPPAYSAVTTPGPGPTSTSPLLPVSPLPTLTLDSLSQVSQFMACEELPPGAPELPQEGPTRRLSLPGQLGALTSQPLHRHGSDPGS
Sequence of Tyrosine-protein kinase JAK2 (Homo sapiens) (O60674 whole entry): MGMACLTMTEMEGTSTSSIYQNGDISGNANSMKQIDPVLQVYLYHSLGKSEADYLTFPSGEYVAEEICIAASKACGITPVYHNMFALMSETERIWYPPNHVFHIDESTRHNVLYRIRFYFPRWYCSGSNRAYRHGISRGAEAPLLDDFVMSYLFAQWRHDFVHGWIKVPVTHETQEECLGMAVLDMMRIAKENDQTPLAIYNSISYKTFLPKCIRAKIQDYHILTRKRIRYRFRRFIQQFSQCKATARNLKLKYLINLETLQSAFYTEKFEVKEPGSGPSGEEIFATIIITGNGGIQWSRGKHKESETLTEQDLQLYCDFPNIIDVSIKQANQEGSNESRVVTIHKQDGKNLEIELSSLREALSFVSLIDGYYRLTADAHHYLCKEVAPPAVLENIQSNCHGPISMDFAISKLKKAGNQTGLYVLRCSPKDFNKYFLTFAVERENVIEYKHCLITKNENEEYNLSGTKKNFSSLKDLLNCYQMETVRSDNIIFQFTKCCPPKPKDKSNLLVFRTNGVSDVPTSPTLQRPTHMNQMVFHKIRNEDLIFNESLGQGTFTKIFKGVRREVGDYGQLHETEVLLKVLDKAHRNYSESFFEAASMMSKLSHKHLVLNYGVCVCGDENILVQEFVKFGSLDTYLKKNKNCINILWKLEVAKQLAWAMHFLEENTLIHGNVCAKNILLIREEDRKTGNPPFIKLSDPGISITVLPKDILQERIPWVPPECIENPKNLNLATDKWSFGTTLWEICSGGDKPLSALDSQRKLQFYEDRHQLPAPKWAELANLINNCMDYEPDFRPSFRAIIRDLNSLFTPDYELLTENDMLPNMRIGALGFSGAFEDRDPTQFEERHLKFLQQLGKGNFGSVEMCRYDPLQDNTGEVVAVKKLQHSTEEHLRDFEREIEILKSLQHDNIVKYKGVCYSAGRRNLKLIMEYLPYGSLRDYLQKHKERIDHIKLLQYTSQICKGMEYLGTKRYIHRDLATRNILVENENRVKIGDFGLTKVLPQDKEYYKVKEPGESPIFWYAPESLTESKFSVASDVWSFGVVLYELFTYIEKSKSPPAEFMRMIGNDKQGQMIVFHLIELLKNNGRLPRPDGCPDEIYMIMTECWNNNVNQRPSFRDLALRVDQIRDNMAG

## Cc1nn(C)cc1-c1nc2c(N3CCN(Cc4ccc(Cl)cc4)CC3)c(Cl)cnc2[nH]1 [MOBINITINIB]
[1]
  IC50: > 10 µM
[2]
  Activity: 42%
[3]
  AUC(0-inf): 39.9 µM·h
[4]
  inhibition: 1.3%
[5]
  metabolised at 0.5 h: 34%
[6]
  clearance: 0.967 mL/min
[7]
  inhibition: Active
[8]
  metabolised at 0.5 h: 10%
[9]
  bioavailability: 79%
[10]
  half-life: 0.84 h
[11]
  IC50: > 25 µM
[12]
  half-life: 4.62 h
[13]
  bioavailability: 100%
